Series [1] in a line: Therapeutic index, ratio of CC50 for human U937 cells to MIC90 for Candida albicans ATCC 10261. The class given is cell-based, U-937. The gist of the method: (§1)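 Therapeutic index calculated as CC50 in the given cell line divided by MIC90.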
The subject of the next series is Candida parapsilosis. In words: Antifungal activity against Candida parapsilosis ATCC 22019 at 35 degC after 48 hrs by broth microdilution test. Type of series: functional. The note with it: Lodderomyces parapsilosis, ATCC 22019, 48 h; for MFC: read-out: MFC; for MIC: read-out: MIC. Put shortly: (§2)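 Broth microdilution per NCCLS M27-A2. Stocks in 100% DMSO, diluted in RPMI 1640 with 0.165 M MOPS at pH 7.0; final range 0.25–128 µg/mL. Inoculum 1000–5000 cells/mL from SDA subcultures. […] C. parapsilosis ATCC22019 served as QC strain.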

Series [2] deals with Arthrodermataceae. In words: Antifungal activity against dermatophytes at 28 degC after 7 days by broth microdilution test. Type of series: functional. The note with it: 168 h. The gist of the method:
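Ten clinical isolates (two M. canis, five M. gypseum, three T. mentagrophytes) tested by NCCLS M38-A broth microdilution in MOPS-buffered RPMI 1640, pH 7.0, over 0.25–128 µg/mL. Conidial/hyphal suspension from PDA slants (28 °C, 7 days) adjusted to 65–70% transmittance at OD530, then diluted 1:50.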

The subject of series [3] is Arthrodermataceae. In words: Antifungal activity against dermatophytes at 28 degC after 48 to 96 hrs by broth microdilution test.
Series [4] in a line: Cytotoxicity against human K562 cells after assessed as reduction of cell viability 24 hrs by MTT assay. Type of series: cell-based. The gist of the method: (§3)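 U937 and K562 cells, from ATCC, plated at 5 × 10^4/mL in phenol-red-free RPMI-1640 with 20% FBS and penicillin/streptomycin. Compounds added 2 h later at 25–100 µg/mL, then 24 h at 37 °C. MTT at 1 mg/mL for 3 h, formazan dissolved in isopropanol with 0.1 N HCl, absorbance read at 570 nm. CC50 is the concentration reducing viability by 50% versus the drug-free control.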
(In general: Tetrazolium dyes change colour on reduction, which living cells bring about.)

Series [5] is described as follows: Cytotoxicity against human U937 cells assessed as reduction of cell viability after 24 hrs by MTT assay. The class given is cell-based, U-937. Put shortly: as §3
For series [6], the system named is Arthrodermataceae. In words: Antifungal activity against dermatophytes at 28 degC after 5 days by broth microdilution test. The note with it: for MFC: Arthrodermataceae. (In general: Broth dilution looks for growth in wells or tubes with falling amounts of substance.)
Series [7] relates to Candida albicans. In words: Antifungal activity against fluconazole-sensitive Candida albicans Fe40 at 35 degC after 48 hrs by broth microdilution test. Type of series: functional. The gist of the method: as §2
For series [8], the system named is Candida albicans. In words: Antifungal activity against Candida albicans ATCC 10261 at 35 degC after 48 hrs by broth microdilution test. Type of series: functional. The note with it: Candida albicans, ATCC 10261, 48 h; for MIC: read-out: MIC; for MIC50: read-out: MIC50; for MIC90: read-out: MIC90. Put shortly: as §2
Series [9] relates to Candida albicans. In words: Antifungal activity against fluconazole-resistant Candida albicans isolated from oropharyngeal or vaginal disease patient after 48 hrs by broth microdilution test. Type of series: functional.
Series [10] is described as follows: Therapeutic index, ratio of CC50 for human K562 cells to MIC90 for Candida albicans ATCC 10261. Type of series: cell-based. The gist of the method:
as §1

For series [11], the system named is Candida albicans. In words: Antifungal activity against Candida albicans ATCC 10261 at 35 degC after 48 to 96 hrs by broth microdilution test. Type of series: functional. The note with it: for MFC: Candida albicans, ATCC 10261, read-out: MFC. The gist of the method:
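Minimal fungicidal concentration for Candida. […] MFC is the lowest concentration allowing fewer than two colonies (99% killing).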

≈ marks a conversion by molar mass, not a printed value.

As usually defined, the MFC is the lowest tested concentration that kills the fungus rather than only halting it. A word on the MIC: it is the least concentration at which growth counts as inhibited. Broadly, the MIC50 is an inhibitory concentration at the 50% level, which refers to growth in some studies and to a panel of isolates in others. Usually MIC90 stands for an inhibitory concentration at the 90% level, which refers to growth in some studies and to a panel of isolates in others. A word on the CC50: it is the concentration at which the toxic effect on the cells reaches its halfway point.

With `CC(=O)N1CCN(c2ccc(OCC3COC(Cn4ccnc4)(c4ccc(Cl)cc4Cl)O3)cc2)CC1` (stereo not given) [KETOCONAZOLE], the selectivity ratio turned out to be 15.6 in series [1] and 12.8 in [10]. The MFC with Candida parapsilosis is 0.5 µg/mL (≈ 0.941 µM); with Arthrodermataceae [6] it was 6.6 µg/mL (≈ 12.4 µM); in the series with Candida albicans [11], 16.3 µg/mL (≈ 30.7 µM). Further, the MIC with Candida parapsilosis stood at 0.06 µg/mL (≈ 0.113 µM); with Arthrodermataceae [2] it was 1.6 µg/mL (≈ 3.01 µM); with Candida albicans [7] it was 4 µg/mL (≈ 7.53 µM); in the series on Candida albicans [8] it was 5.9 µg/mL (≈ 11.1 µM); against Candida albicans [9] it was 20 µg/mL (≈ 37.6 µM). For the same compound, the MIC50 in the series on Arthrodermataceae [2] stood at 1 µg/mL (≈ 1.88 µM); with Candida albicans [8], 4 µg/mL (≈ 7.53 µM). Besides, the MIC90 turned out to be 2 µg/mL (≈ 3.76 µM) with Arthrodermataceae [2] and 8 µg/mL (≈ 15.1 µM) with Candida albicans [8]. Also, the MFC50 in the series on Arthrodermataceae [3] came out at 8 µg/mL (≈ 15.1 µM); with Candida albicans [11], 16 µg/mL (≈ 30.1 µM). Also, the results for the 50% cytotoxic concentration (CC50) at 24 h in series [4] and in series [5] were 102 µM and 125 µM, respectively. The results for the MFC90 against Arthrodermataceae [6] and in the series on Candida albicans [11] were 8 µg/mL (≈ 15.1 µM) and 32 µg/mL (≈ 60.2 µM), respectively.
Regarding `Cc1ccc(OC(CCCn2ccnc2)c2ccc(Cl)cc2)cc1` (stereo not given), the selectivity ratio in series [1] came to 87.5. For the same compound, in the series on Candida parapsilosis, the MFC came to 0.25 µg/mL (≈ 0.733 µM) and the MIC was determined as 0.03 µg/mL (≈ 0.088 µM). Moreover, the CC50 at 24 h in series [4] came out at 259 µM. For the same compound, the CC50 at 24 h in series [5] worked out at 350 µM. Besides, in the series on Candida albicans [8], the MIC was found to be 2.1 µg/mL (≈ 6.16 µM), the MIC50 was found to be 2 µg/mL (≈ 5.87 µM) and the MIC90 was 4 µg/mL (≈ 11.7 µM). In addition, in [10], the selectivity ratio turned out to be 64.8. Besides, in the series on Candida albicans [11], the MFC50 amounted to 4 µg/mL (≈ 11.7 µM), the MFC90 worked out at 8 µg/mL (≈ 23.5 µM) and the minimal fungicidal concentration (MFC) was determined as 5.6 µg/mL (≈ 16.4 µM).
For the compound `Cc1ccc(OC(CCn2ccnc2)c2ccc(Cl)cc2)cc1` (stereo not given), the selectivity ratio in series [1] came to 81.3; in series [10], 56.8. The MFC in the series on Candida parapsilosis was 4 µg/mL (≈ 12.2 µM); against Arthrodermataceae [6], 28.8 µg/mL (≈ 88.1 µM); in the series on Candida albicans [11] it was 10 µg/mL (≈ 30.6 µM). The MIC in the series on Candida parapsilosis amounted to 2 µg/mL (≈ 6.12 µM); in the series with Arthrodermataceae [2], 4.6 µg/mL (≈ 14.1 µM); with Candida albicans [7], 2 µg/mL (≈ 6.12 µM); in the series with Candida albicans [8], 3.2 µg/mL (≈ 9.79 µM); with Candida albicans [9] it was 5.6 µg/mL (≈ 17.1 µM). Besides, the MIC50 against Arthrodermataceae [2] turned out to be 4 µg/mL (≈ 12.2 µM); with Candida albicans [8], 2 µg/mL (≈ 6.12 µM). Moreover, the MIC90 with Arthrodermataceae [2] amounted to 8 µg/mL (≈ 24.5 µM); in the series with Candida albicans [8] it was 4 µg/mL (≈ 12.2 µM). The values for the MFC50 in the series with Arthrodermataceae [3] and in the series on Candida albicans [11] were 32 µg/mL (≈ 97.9 µM) and 8 µg/mL (≈ 24.5 µM), respectively. The CC50 at 24 h in series [4] amounted to 227 µM; in series [5], 325 µM. For the same compound, the MFC90 was found to be 32 µg/mL (≈ 97.9 µM) against Arthrodermataceae [6] and 16 µg/mL (≈ 49 µM) with Candida albicans [11].
In the case of `Clc1ccc(COC(Cn2ccnc2)c2ccc(Cl)cc2Cl)c(Cl)c1` (stereo not given) [MICONAZOLE], the selectivity ratio in series [1] is 30; in series [10] it was 20. For the same compound, the minimal fungicidal concentration (MFC) in the series on Candida parapsilosis amounted to 0.5 µg/mL (≈ 1.2 µM); in the series on Arthrodermataceae [6] it was 3 µg/mL (≈ 7.21 µM); in the series on Candida albicans [11], 12.2 µg/mL (≈ 29.3 µM). Further, the MIC in the series on Candida parapsilosis was 1 µg/mL (≈ 2.4 µM); against Arthrodermataceae [2], 0.9 µg/mL (≈ 2.16 µM); with Candida albicans [7], 4 µg/mL (≈ 9.61 µM); in the series on Candida albicans [8], 3.25 µg/mL (≈ 7.81 µM); in the series on Candida albicans [9], 3 µg/mL (≈ 7.21 µM). Besides, the MIC50 amounted to 1 µg/mL (≈ 2.4 µM) against Arthrodermataceae [2] and 4 µg/mL (≈ 9.61 µM) in the series with Candida albicans [8]. Moreover, the MIC90 came out at 1 µg/mL (≈ 2.4 µM) against Arthrodermataceae [2] and 4 µg/mL (≈ 9.61 µM) with Candida albicans [8]. In addition, the MFC50 with Arthrodermataceae [3] worked out at 2 µg/mL (≈ 4.81 µM); in the series on Candida albicans [11], 8 µg/mL (≈ 19.2 µM). For the same compound, the results for the half-maximal cytotoxic concentration (CC50) at 24 h in series [4] and in series [5] were 80 µM and 120 µM, respectively. The MFC90 against Arthrodermataceae [6] is 4 µg/mL (≈ 9.61 µM); in the series with Candida albicans [11] it was 16 µg/mL (≈ 38.4 µM).
For `Clc1ccc(C(CCn2ccnc2)Oc2ccccc2)cc1` (stereo not given), the minimum fungicidal concentration (MFC) with Candida parapsilosis amounted to 16 µg/mL (≈ 51.2 µM); against Arthrodermataceae [6], 30.4 µg/mL (≈ 97.2 µM); in the series with Candida albicans [11], 29.2 µg/mL (≈ 93.4 µM). Moreover, the MIC in the series with Candida parapsilosis is 4 µg/mL (≈ 12.8 µM); with Arthrodermataceae [2], 7.2 µg/mL (≈ 23 µM); in the series on Candida albicans [7], 8 µg/mL (≈ 25.6 µM); with Candida albicans [8] it was 8.8 µg/mL (≈ 28.1 µM); against Candida albicans [9], 14.4 µg/mL (≈ 46 µM). Moreover, the MIC50 in the series on Arthrodermataceae [2] and with Candida albicans [8] was 8 µg/mL (≈ 25.6 µM) each time. Also, the MIC90 came to 8 µg/mL (≈ 25.6 µM) against Arthrodermataceae [2] and 16 µg/mL (≈ 51.2 µM) with Candida albicans [8]. The MFC50 is 32 µg/mL (≈ 102 µM) in the series on Arthrodermataceae [3] and 16 µg/mL (≈ 51.2 µM) in the series on Candida albicans [11]. Further, the cytotoxic concentration (CC50) at 24 h came to 186 µM in series [4] and 248 µM in [5]. Also, the MFC90 was 32 µg/mL (≈ 102 µM) in the series on Arthrodermataceae [6] and 64 µg/mL (≈ 205 µM) in the series on Candida albicans [11].

Source of the values: ChEMBL document CHEMBL1157464, “1-[(3-Aryloxy-3-aryl)propyl]-1H-imidazoles, new imidazoles with potent activity against Candida albicans and dermatophytes. Synthesis, structure-activity relationship, and molecular modeling studies” (J Med Chem, 2008).
